The source of these data is ChEMBL document CHEMBL5335790, “Design, synthesis and biological evaluation of novel 2,4-thiazolidinedione derivatives able to target the human BAG3 protein” (Eur J Med Chem, 2023).

The test system of one data set is A549. The data set can be described thus: Antiproliferative activity against human A549 cells assessed as cell growth inhibition incubated for 72 hrs by resazurin dye based analysis. The data set is classed as functional. In short, it runs like this: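 Cells seeded at 2000/well, treated 24 h later with compounds in a 6-point 2-fold dose series, duplicate wells, two independent experiments. After 72 h, resazurin was added at 44 µM final for 3 h at 37 °C and fluorescence was read at 590 nm. Viability was normalized to 1 µM bortezomib (positive) and 0.5% DMSO (negative) controls. GI50 is the mean ± SEM of dose-response curves.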

The nature of data set [1]: Cytotoxicity against resting human PBMC cells assessed as cell growth inhibition incubated for 72 hrs by MTT assay. It counts as toxicity, cell-based. For orientation: Tetrazolium dyes change colour on reduction, which living cells bring about.
The test system of data set [2] is HD-MB03. The data set can be described thus: Induction of apoptosis in human HD-MB03 cells assessed as membrane blebbing at 20 uM incubated for 24 hrs in presence of chloroquine by bright field imaging analysis. It counts as functional, cell-based.
Data set [3] deals with HD-MB03. The data set can be described thus: Sensitization of chemotherapy induced cytotoxicity against human HD-MB03 cells assessed as inhibition of cell growth at 2.5 uM incubated for 72 hrs in presence of 0.25 unit of vincristine, etoposide, cisplatin, cyclophosphamide by resazurin dye based analysis (reference value: 73.44 +/- 0.92%). The data set is classed as functional. A general note: Resazurin is reduced to fluorescent resorufin, in cell work by metabolically active cells.

The subject of data set [4] is HD-MB03. Put plainly: Sensitization of chemotherapy induced cytotoxicity against human HD-MB03 cells assessed as inhibition of cell growth at 5 uM incubated for 72 hrs in presence of 0.12 unit of vincristine, etoposide, cisplatin, cyclophosphamide by resazurin dye based analysis (reference value: 51.43 +/- 1.17%). The data set is classed as functional.
The test system of data set [5] is HD-MB03. Put plainly: Sensitization of chemotherapy induced cytotoxicity against human HD-MB03 cells assessed as inhibition of cell growth at 5 uM incubated for 72 hrs in presence of 1 unit of vincristine, etoposide, cisplatin, cyclophosphamide by resazurin dye based analysis (reference value: 91.53 +/- 1.15%). It counts as functional.
Data set [6] concerns HD-MB03. Put plainly: Sensitization of chemotherapy induced cytotoxicity against human HD-MB03 cells assessed as inhibition of cell growth at 5 uM incubated for 72 hrs in presence of 2 unit of vincristine, etoposide, cisplatin, cyclophosphamide by resazurin dye based analysis (reference value: 97.7 +/- 1.3%). It counts as functional.
For data set [7], the system named is HD-MB03. Put plainly: Sensitization of chemotherapy induced cytotoxicity against human HD-MB03 cells assessed as inhibition of cell growth at 10 uM incubated for 72 hrs in presence of 2 unit of vincristine, etoposide, cisplatin, cyclophosphamide by resazurin dye based analysis (reference value: 97.7 +/- 1.3%). It counts as functional.

Activity calls are given as the source filed them. The rule behind the calls is not given here. Some results are limits rather than exact numbers.

Broadly, the GI50 is the concentration that inhibits growth by half. What is called inhibition is the drop in the measured response relative to a control, in per cent. `CC(C(=O)N1CCOCC1)N1C(=O)S/C(=C\c2cccc(O)c2O)C1=O` (racemic): the GI50 in the data set on A549 came to 28 µM. In addition, in data set [1], the GI50 at 72 h was over 100 µM. The result with HD-MB03 [2] was Active. Besides, the inhibition at 2.5 µM in the data set with HD-MB03 [3] was 69.9%. Also, the inhibition at 5 µM came to 62.3% in the data set with HD-MB03 [4], 92% in the data set with HD-MB03 [5] and 95.2% with HD-MB03 [6]. Also, the inhibition at 10 µM in the data set on HD-MB03 [7] was found to be 93.2%.
